Results reported in ChEMBL document CHEMBL1687863, “Terpenoids and norlignans from Metasequoia glyptostroboides” (J Nat Prod, 2011).

Each compound was assayed on HL-60 (assay: Cytotoxicity against human HL60 cells after 48 hrs by MTT assay). Settings: HL-60, 48 h.
Type: functional, cell-based
Outline: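 Cells seeded 12 h before treatment, then exposed continuously to a range of compound concentrations for 48 h. MTT added for a further 4 h, followed by 20% SDS and 12 h at room temperature. OD read at 595 nm; IC50 calculated by the Reed and Muench method.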

Q: How did the IC50 turn out when C=CC(=C)CC[C@@H]1[C@@]2(C)CCC[C@](C)(COC(=O)/C=C/c3ccc(O)cc3)[C@@H]2CC[C@@]1(C)O was run?
A: 14.3 µM

Q: For COc1cc([C@@H](O)[C@H]2OC[C@@H](O)[C@H]2c2ccc(O)cc2)ccc1O [METASEQUIRIN F], which IC50 is on record?
A: > 40 µM

Q: For C=C[C@]1(C)CC2=C(C[C@@H]1O)[C@@]1(C)CCC[C@@](C)(C(=O)O)[C@@H]1CC2, which IC50 is on record?
A: > 40 µM

Q: With COc1cc([C@H]2[C@@H]([C@H](O)c3ccc(O)c(OC)c3)OC[C@H]2O)ccc1O [METASEQUIRIN E] as the compound, how does the IC50 read?
A: > 40 µM

Q: How did the IC50 turn out when COc1cc(/C=C/[C@@H](c2ccc(O)c(OC)c2)[C@H](O)CO)ccc1O [METASEQUIRIN D] was run?
A: > 40 µM

Q: Which IC50 does the source give for COc1ccc([C@H]2[C@@H]([C@H](OC(=O)[C@](OC)(c3ccccc3)C(F)(F)F)c3ccc(OC)c(OC)c3)OC[C@H]2OC(=O)[C@](OC)(c2ccccc2)C(F)(F)F)cc1 here?
A: > 40 µM

Q: For OC[C@@H](O)[C@@H](/C=C/c1ccc(O)cc1)c1ccc(O)c(O)c1 [SEQUIRIN C], which IC50 is on record?
A: 5.5 µM

Q: For C=C(C)C(CC)CC[C@@H](C)[C@H]1CC[C@@]2(C)[C@@H]3CC[C@@H](C(C)(C)O)[C@@]4(CCC(=O)O)C[C@@]34CC[C@]12C (some centres not stated) [METASEGLYPTORIN A], which IC50 is on record?
A: > 40 µM

Q: Which IC50 does the source give for C=C1CC[C@H]2[C@](C)(O)[C@H](C)CC[C@]2(C)[C@H]1CC/C(C)=C/C(=O)O [METASEQUOIC ACID C] here?
A: > 40 µM

Q: How did the IC50 turn out when COc1ccc([C@H]2[C@@H]([C@H](OC(=O)[C@@](OC)(c3ccccc3)C(F)(F)F)c3ccc(OC)c(OC)c3)OC[C@H]2OC(=O)[C@@](OC)(c2ccccc2)C(F)(F)F)cc1 was run?
A: > 40 µM

Q: Which IC50 does the source give for COc1ccc([C@H]2[C@@H]([C@H](O)c3ccc(OC)c(OC)c3)OC[C@H]2O)cc1 here?
A: > 40 µM

Q: How did the IC50 turn out when C=C1C=C[C@@H](C(C)C)[C@]12CC=C(C(=O)O)CC2 was run?
A: > 40 µM
